Experimental data published in PMC9407455 (Proceedings of the National Academy of Sciences of the …, 2022).

Test system: HeLa cell–derived xenografts
Experiment: Xenograft tumor assay
Format: in vivo, mice
Conditions: iJMJD6 25 mg/kg or JQ1 50 mg/kg alone or in combination, i.p. every other day
How it was run: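 Female BALB/c nude mice inoculated with HeLa cells, randomized, and injected i.p. every other day with DMSO or test compound at indicated doses. Tumour growth curves and endpoint tumour weights recorded (mean ±SEM); tumour lysates immunoblotted.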

Cc1sc2c(c1C)C(c1ccc(Cl)cc1)=N[C@@H](CC(=O)OC(C)(C)C)c1nnc(C)n1-2 [JQ1]
tumor suppressive effect: readily seen
